Screening data deposited in PubChem BioAssay by several laboratories.
This is a sample that favours compounds with a hit; in the whole collection about 1.5% have one here.
NRP1-CendR mod – modulators of CendR peptide binding to NRP-1, primary screen, biochemical, fluorescence polarization, uHTS. 360,000 compounds, 0.85% hits. Neuropilin-1 (Homo sapiens), O14786. AID 602438, 2012. FAM-RPARPAR peptide binding to NRP-1. inhibition, % at 25 µM;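 active = inhibition or corrected inhibition above about 18%, plus a signal ratio from 0.5 to 1.5, limit read from the data, passing the limit was not always enough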
Target sequence (O14786 whole entry, looked up): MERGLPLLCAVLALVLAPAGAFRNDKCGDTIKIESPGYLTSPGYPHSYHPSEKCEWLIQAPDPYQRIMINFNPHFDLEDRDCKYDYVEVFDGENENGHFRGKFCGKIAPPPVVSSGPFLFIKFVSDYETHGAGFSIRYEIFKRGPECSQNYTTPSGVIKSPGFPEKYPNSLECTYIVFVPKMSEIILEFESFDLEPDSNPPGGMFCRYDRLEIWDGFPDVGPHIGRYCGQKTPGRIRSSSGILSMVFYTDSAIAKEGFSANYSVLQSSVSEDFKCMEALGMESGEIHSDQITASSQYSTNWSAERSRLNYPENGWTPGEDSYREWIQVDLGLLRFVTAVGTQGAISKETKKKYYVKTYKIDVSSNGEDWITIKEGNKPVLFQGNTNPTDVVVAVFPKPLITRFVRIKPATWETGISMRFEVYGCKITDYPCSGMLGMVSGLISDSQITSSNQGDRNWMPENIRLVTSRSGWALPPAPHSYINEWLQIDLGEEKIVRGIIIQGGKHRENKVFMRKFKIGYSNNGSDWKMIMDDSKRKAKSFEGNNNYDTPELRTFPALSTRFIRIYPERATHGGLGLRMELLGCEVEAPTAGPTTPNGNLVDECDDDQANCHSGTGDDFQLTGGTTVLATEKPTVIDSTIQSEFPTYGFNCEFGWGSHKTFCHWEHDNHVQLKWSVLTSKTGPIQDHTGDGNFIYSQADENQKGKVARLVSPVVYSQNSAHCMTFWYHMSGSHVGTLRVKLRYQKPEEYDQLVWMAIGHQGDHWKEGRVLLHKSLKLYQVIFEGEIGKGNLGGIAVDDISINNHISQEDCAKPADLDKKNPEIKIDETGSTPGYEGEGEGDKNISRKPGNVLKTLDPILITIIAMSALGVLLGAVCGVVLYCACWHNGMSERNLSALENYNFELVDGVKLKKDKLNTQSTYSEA
DNA FID counter – compounds displacing fluorescent DNA intercalator, primary screen, artefact control for HCV NS3 helicase inhibitor project, biochemical, FID fluorescence. inhibition, % at 7.9 µM. 290,000 compounds, 0.17% hits. DNA fluorescent intercalator displacement. AID 1845, 2009; in the data active = inhibition above about 37%;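 note: 0% = vehicle and 100% = reference compound; higher means more ethidium bromide displaced from hairpin DNA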
core dimer inh – inhibitors of HCV core protein dimerization, primary screen, biochemical, TR-FRET, high-throughput; TR-FRET GST/Flag-core106 dimerization, 1536-well; inhibition, % at 5 µM; 300,000 compounds, 0.33% hits;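 active = inhibition above the mean of all tested compounds plus 3 SD, set per screening campaign, cut at about 45% in these data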
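Test system: GST/Flag-tagged HCV core106 proteins; Medium: KF-containing HEPES buffer, pH 7.45, DTT, CHAPS, BSA; Times: compound-protein-antibody incubation 4 h at 22.5 °C; Detection: TR-FRET 671 and 617 nm emission; Benchmarks: wells lacking GST-core106 and wells with excess unlabelled core106.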
MEX-5 binding – MEX-5 zinc finger RNA-binding disruptors – biochemical, C. elegans, fluorescence polarization, MLPCN library, primary screen. Zinc finger protein mex-5 (Caenorhabditis elegans), Q9XUB2. MEX-5/FITC-TCR2 RNA binding; active compounds read low. activity score (negative = inhibition of binding), % at 10 µM. 300,000 compounds, 0.38% hits. AID 1832, 2009;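 active = inhibition past about -25% in most replicates, and total fluorescence under double the plate's negative control median, limit read from the data; inconclusive = replicates evenly split on the limit, or fluorescence at least double controls; inactive = too little inhibition in most replicates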;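 note: 0% = DMSO and -100% = 5 µM competing unlabeled TCR2 RNA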
Active calls of the source: *; ! = not confirmed by another sample.

Screening Cc1ccc(N2C(=O)/C(=C/c3ccc(CN(CCC#N)S(C)(=O)=O)o3)C(=O)NC2=S)cc1 returned NRP1-CendR mod -180, DNA FID counter -18, core dimer inh 28 and MEX-5 binding -50*.
`COc1ccc(N2C(=O)NC(=O)/C(=C\c3cn(C)c4ccccc34)C2=O)cc1` gave NRP1-CendR mod 144, DNA FID counter -9, core dimer inh 8 and MEX-5 binding -39*.
CCn1nc(/C=C/c2ccccc2)nc2c(=O)n(C)c(=O)nc1-2 was read as NRP1-CendR mod 27*, DNA FID counter 0 and MEX-5 binding -5.
CN(C)[C@@H]1C(=O)C(C(N)=O)=C(O)[C@@]2(O)C(=O)C3=C(O)c4c(O)cccc4[C@@](C)(O)C3C[C@@H]12 (stereo partly specified) was read as NRP1-CendR mod -5, core dimer inh -6 and MEX-5 binding -9.
CC(=O)OC1CC[C@]2(C#N)[C@H]3CC[C@]4(C)[C@H](C5C=CC(=O)O5)CCC4(O)C3CCC2(O)C1 (stereo partly specified) was read as NRP1-CendR mod 22*, DNA FID counter -16, core dimer inh -2 and MEX-5 binding -1.
For O=C1C2CCCN2C(c2ccc(Cl)c(Cl)c2)N1c1ccccn1 (stereo unspecified) the results were NRP1-CendR mod 6, DNA FID counter -2, core dimer inh 3 and MEX-5 binding -1.
O=c1c2ccccc2nc(-c2ccco2)n1-c1ccccn1 was read as NRP1-CendR mod 32*, DNA FID counter -1, core dimer inh -2 and MEX-5 binding 1.
Screening CN1Cc2c(c(C#N)c(N)n(C)c2=S)CC1(C)C returned NRP1-CendR mod 43, DNA FID counter 4, core dimer inh 3 and MEX-5 binding -48*.
For O=C(NCP(=O)(Oc1ccccc1)Oc1ccccc1)OCc1ccccc1 the results were NRP1-CendR mod 11.
For CC(=O)OC1CC(OC2C(O)CC(OC3C(O)CC(OC4CCC5(C)C(CCC6C5CCC5(C)C(C7=CC(=O)OC7)CCC65O)C4)OC3C)OC2C)OC(C)C1OC1OC(CO)C(O)C(O)C1O (stereo unspecified) the results were NRP1-CendR mod 5.
`CC(C)N1C(=O)/C(=C/C=C/c2ccco2)C(=O)N(Cc2ccco2)C1=O` gave NRP1-CendR mod -131, DNA FID counter -19, core dimer inh 63* and MEX-5 binding -1.
For COc1ccc(N2C(=O)NC(=O)/C(=C/c3ccc(N4CCOCC4)cc3)C2=O)cc1 the results were DNA FID counter -20, core dimer inh 1 and MEX-5 binding -4.
`COCCNC(=O)Cn1cc(/C=C2\C(=O)NC(=O)N(c3cccc(C)c3C)C2=O)c2ccccc21` gave NRP1-CendR mod -14, DNA FID counter -15, core dimer inh -1 and MEX-5 binding inconclusive.
C=Cc1ccc(Cn2c(C(=O)O)c(C=O)c3ccccc32)cc1 was read as NRP1-CendR mod -42, DNA FID counter -30, core dimer inh 32 and MEX-5 binding 3.
Screening O=C1C2CCCN2C(c2cccc(Cl)c2)N1c1ccccn1 (stereo unspecified) returned NRP1-CendR mod -2, DNA FID counter 38*, core dimer inh -2 and MEX-5 binding 1.
`COCCCNC(=O)Cn1cc(/C=C2\C(=O)NC(=O)N(c3ccccc3F)C2=O)c2ccccc21` gave NRP1-CendR mod 1, DNA FID counter -8, core dimer inh -3 and MEX-5 binding inconclusive.
Screening CC(C)C1CN1CC(O)Cn1ccnc1[N+](=O)[O-] (stereo unspecified) returned NRP1-CendR mod 6.
`COc1ccc(/C=C2/C(=O)N(Cc3ccco3)C(=O)N(C(C)C)C2=O)cc1` gave NRP1-CendR mod -330, DNA FID counter -31, core dimer inh 0 and MEX-5 binding 11.
Screening COc1nc(C)nc(NC(=O)NS(=O)(=O)c2ccccc2Cl)n1 returned NRP1-CendR mod 4, core dimer inh -8 and MEX-5 binding 0.
Screening CN1CCC2(CC1)C(C#N)=C(N)NC(S)=C2C#N returned NRP1-CendR mod -112, DNA FID counter 8, core dimer inh 1 and MEX-5 binding -43*!.
Screening C[C@]12CCC3C(CC[C@H]4C[C@@H](O)CC[C@]34C)C1C[C@@H](N)[C@@H]2O (stereo partly specified) returned NRP1-CendR mod 6.
`CN1C(=O)NC(=O)C(N=Nc2ccc(Cl)cc2)C1=O` (stereo unspecified) gave NRP1-CendR mod -3.
Screening O=c1[nH]c(=S)n(-c2ccc(Cl)cc2)c(O)c1C=Nc1ccc(N2CCOCC2)cc1 returned NRP1-CendR mod 28, DNA FID counter -4, core dimer inh 10 and MEX-5 binding -41*.
Screening COc1ccc(CN2Cc3cc(-c4ccc(OC)cc4)ccc3-n3nncc3C2)cc1 returned NRP1-CendR mod 1.
Screening Cc1ccc(/C=C2\C(=O)NC(=S)N(c3ccc(F)cc3)C2=O)o1 returned NRP1-CendR mod -182, DNA FID counter -11 and MEX-5 binding -4.
For O=[N+]([O-])c1cc(S(=O)(=O)c2ccc(O)c([N+](=O)[O-])c2)ccc1O the results were NRP1-CendR mod -5, DNA FID counter -2, core dimer inh -9 and MEX-5 binding -36*.
`CCn1nc(-c2cccs2)nc2c(=O)n(C)c(=O)nc1-2` gave NRP1-CendR mod 30*.
`COCCNC(=O)Cn1cc(/C=C2\C(=O)NC(=O)N(c3ccccc3F)C2=O)c2ccccc21` gave NRP1-CendR mod -11, DNA FID counter -9, core dimer inh 2 and MEX-5 binding -86*.
O=c1[nH]c(=O)n(C2CCCCC2)c(O)c1C=Nc1ccc(N2CCOCC2)cc1 was read as NRP1-CendR mod 22, DNA FID counter -10, core dimer inh -3 and MEX-5 binding 0.
Screening O=c1[nH]c(=O)n(-c2ccc(Br)cc2)c(O)c1C=NCCN1CCCCC1 returned NRP1-CendR mod -45, DNA FID counter -5, core dimer inh -2 and MEX-5 binding -40*.
For CCOc1ccc(-n2c(-c3cccs3)nc3ccccc3c2=O)cc1 the results were NRP1-CendR mod -1, DNA FID counter -3, core dimer inh 7 and MEX-5 binding 1.
`O=C(O)Cn1cc(/C=C2\C(=O)NC(=O)N(c3ccc(F)cc3)C2=O)c2ccccc21` gave DNA FID counter -15 and MEX-5 binding -42*.
`COC(=O)Cn1cc(/C=C2\C(=O)NC(=O)N(c3ccc(OC)cc3)C2=O)c2ccccc21` gave NRP1-CendR mod -36, DNA FID counter -10, core dimer inh 12 and MEX-5 binding -54*.
`CN(C)[C@@H]1C(=O)C(C(N)=O)=C(O)[C@@]2(O)C(=O)C3=C(O)c4c(O)cccc4[C@@](C)(O)[C@H]3[C@H](O)[C@@H]12` gave NRP1-CendR mod -32, DNA FID counter -9, core dimer inh 35 and MEX-5 binding -84*.
